Active and inactive are the calls of the source. No cut-off for these calls is given here.
How the values were obtained:
[1] = test system: Respiratory syncytial virus; assay: Potency index, ratio of ribavirin IC50 to test compound IC50 for antiviral activity against RSV Long expressing mGFP infected in HEp-2 cells; assay type: functional
[2] = test system: HEK-293T; assay: Cytotoxicity against human HEK-293T cells assessed as reduction in cell viability after 48 hrs by CCK-8 assay; assay type: cell-based
Method in brief: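 Cytotoxicity in 293T cells in 96-well plates incubated with compounds at six concentrations (top 200) for 48 h. CCK-8 solution added and OD read at 450 nm. DMSO-only cells served as control.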

[3] = test system: Influenza A virus; assay: Antiviral activity against Influenza A virus A/WSN/33(H1N1) infected in human HEK-293T cells assessed as inhibition of viral replication after 48 hrs by CCK-8 assay; assay type: functional, organism-based; conditions: A/WSN/1933(H1N1)
[4] = Selectivity index, ratio of CC50 for cytotoxicity against human HEp-2 cells to IC50 for antiviral activity against RSV Long expressing mGFP infected in HEp-2 cells; assay type: toxicity, cell-based; conditions: read-out: Ratio CC50/IC50
[5] = Selectivity index, ratio of CC50 for cytotoxicity against human HEK-293T cells to IC50 for antiviral activity against Influenza A virus A/WSN/33(H1N1) […] cells; assay type: toxicity, cell-based; conditions: read-out: Ratio CC50/IC50
[6] = Cytotoxicity against human HEp-2 cells assessed as reduction in cell viability after 48 hrs by MTS assay; assay type: cell-based
[7] = test system: Respiratory syncytial virus; assay: Antiviral activity against RSV Long expressing mGFP infected in HEp-2 cells assessed as reduction in viral replication after 48 hrs by MTS assay; assay type: functional, organism-based; conditions: human respiratory syncytial virus, HEp-2, 48 h
Method in brief: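 HEp-2 cells plated in 96-well plates; after 24 h, virus alone or virus plus compound added; 48 h incubation. MTS (2 mg/ml) added for 3 h at 37 °C, 5% CO2; absorbance read at 490 nm. Controls were mock-treated cells (uninfected, or infected without compound), with cell activity set as 100%.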

[8] = (§1) Inhibition of Influenza A virus A/WSN/33(H1N1) RNA polymerase expressed in HEK-293T cells after 24 hrs by dual luciferase reporter gene assay; assay type: cell-based, HEK293T
Method in brief: (§2)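 HEK293T cells transfected with pCAGGS plasmids for PB2, PB1, PA and NP, plus a pol-driven firefly luciferase reporter and SV40-Renilla, with or without compound at the indicated concentrations. vRNA transcription read as firefly and Renilla luciferase at 24 h post-transfection.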

[9] = test system: HEK293T; assay: as §1; assay type: cell-based; method in brief: as §2
[10] = test system: Influenza A virus; assay: Antiviral activity against Influenza A virus A/WSN/33(H1N1) infected in human A549 cells assessed as inhibition of viral replication at 10 uM after 2 to 6 hrs; assay type: functional, organism-based; conditions: A/WSN/1933(H1N1), time 2-6 hrs
[11] = test system: Influenza A virus; assay: Antiviral activity against Influenza A virus A/WSN/33(H1N1) infected in human HEK-293T cells assessed as inhibition of viral replication at 10 uM after 48 hrs by CCK-8 assay relative to control; assay type: functional, A/WSN/1933(H1N1); set-up: scale not given: the % may be the effect or the level left
[12] = test system: Influenza A virus; assay: Potency index, ratio of ribavirin IC50 to test compound IC50 for antiviral activity against Influenza A virus A/WSN/33(H1N1) infected in human HEK-293T cells; assay type: functional, A/WSN/1933(H1N1)

| Compound | Ratio IC50 [1] | IC50 [2] [µM] | IC50 [3] [µM] | selectivity ratio [4] | selectivity ratio [5] | CC50 at 48 h [6] [µM] | IC50 [7] [µM] | IC50 [8] [µM] | inhibition [9] | Activity [10] | Activity [11] [%] | Ratio IC50 [12] |
| --- | --- | --- | --- | --- | --- | --- | --- | --- | --- | --- | --- | --- |
| CN(C)c1ccc2cccc(OCC(=O)NCc3ccccc3)c2n1 | 2.5 | > 100 | 14.2 | 54.1 | > 7.02 | 168 | 3.1 | – | – | – | – | – |
| O=C(COc1cccc2ccc(N3CCCC3)nc12)NCc1cccc(Cl)c1 | – | – | – | 2.41 | – | 73 | 30.2 | – | – | – | – | – |
| O=C(COc1cccc2ccc(N3CCOCC3)nc12)NCc1ccccc1 | – | – | – | 1.28 | – | 46.2 | 36.1 | – | – | – | – | – |
| CN1CCN(c2ccc3cccc(OCC(=O)NCc4ccccc4)c3n2)CC1 | – | > 100 | 9.87 | 13.7 | > 10.1 | 264 | 19.3 | – | – | – | – | – |
| CC(C)(C)OC(=O)N1CCN(c2ccc3cccc(OCC(=O)NCc4ccccc4)c3n2)CC1 | – | > 100 | 1.87 | 80.9 | > 53.5 | 1370 | 16.9 | 1.93 | Dose-dependent effect | Active | >70 | 8.2 |
| O=C(COc1cccc2ccc(N3CCCC3)nc12)Nc1ccccc1 | – | – | – | 18.4 | – | 304 | 16.5 | – | – | – | – | – |
| O=C(COc1cccc2ccc(N3CCCC3)nc12)NCc1ccccc1Br | – | – | – | 1.71 | – | 312 | 182 | – | – | – | – | – |
| NC(=O)c1ncn([C@@H]2O[C@H](CO)[C@@H](O)[C@H]2O)n1 [RIBAVIRIN] | – | > 100 | – | 175 | > 6.51 | 3040 | 17.3 | – | – | – | – | – |
| c1cc(OCCCN2CCOCC2)c2nc(N3CCCC3)ccc2c1 | – | > 100 | 50.7 | 39.2 | > 1.97 | 552 | 14.1 | – | – | – | – | – |
| CCOC(=O)COc1cccc2ccc(N3CCCC3)nc12 | – | – | – | 50.3 | – | 826 | 16.4 | – | – | – | – | – |
| c1cc(OCCCCCN2CCOCC2)c2nc(N3CCCC3)ccc2c1 | – | > 100 | 32.4 | 5.52 | > 3.08 | 173 | 31.3 | – | – | – | – | – |
| COc1ccc(CNC(=O)COc2cccc3ccc(N4CCCC4)nc23)cc1 | 2.5 | – | – | 673 | – | 2490 | 3.7 | – | – | – | – | – |
| O=C(COc1cccc2ccc(N3CCCC3)nc12)NC12CC3CC(CC(C3)C1)C2 | – | > 100 | 11.5 | – | > 8.73 | – | – | – | – | – | – | – |
| CC(C)(C)OC(=O)N[C@@H]1CCN(c2ccc3cccc(OCC(=O)NCc4ccccc4)c3n2)C1 | – | 49.9 | 4.99 | 1.66 | 9.99 | 58.6 | 35.3 | – | – | – | >70 | – |
| CC(C)(C)OC(=O)N[C@H]1CCN(c2ccc3cccc(OCC(=O)NCc4ccccc4)c3n2)C1 | 2.5 | 58 | 5.11 | 9.59 | 11.3 | 43.8 | 4.57 | – | – | – | >70 | – |
| CS(=O)(=O)c1ccc(CNC(=O)COc2cccc3ccc(N4CCCC4)nc23)cc1 | – | – | – | 6.14 | – | 1360 | 221 | – | – | – | – | – |

| Compound | Ratio IC50 [1] | IC50 [2] [µM] | IC50 [3] [µM] | selectivity ratio [4] | selectivity ratio [5] | CC50 at 48 h [6] [µM] | IC50 [7] [µM] | IC50 [8] [µM] | inhibition [9] | Activity [10] | Activity [11] [%] | Ratio IC50 [12] |
| --- | --- | --- | --- | --- | --- | --- | --- | --- | --- | --- | --- | --- |
| O=C(COc1cccc2ccc(Cl)nc12)NCc1ccccc1 | – | – | – | 25.6 | – | 528 | 20.7 | – | – | – | – | – |
| O=C(COc1cccc2ccc(N3CCCCC3)nc12)NCc1ccccc1 | – | – | – | 66.7 | – | 1740 | 26.1 | – | – | – | – | – |
| O=C(COc1cccc2ccc(N3CCCC3)nc12)NCc1ccc(F)cc1 | 2.5 | – | – | 483 | – | 2130 | 4.41 | – | – | – | – | – |
| O=C(COc1cccc2ccc(N3CCCC3)nc12)NCc1ccc(Cl)cc1 | – | – | – | 6.26 | – | 245 | 39.2 | – | – | – | – | – |
| O=C(COc1cccc2ccc(N3CCCC3)nc12)NCc1ccccc1 | – | > 100 | 13.3 | 9.68 | > 7.5 | 540 | 55.8 | – | – | – | – | – |
| O=C(COc1cccc2ccc(N3CCCC3)nc12)NCc1ccc(Br)cc1 | – | > 100 | 42.3 | – | > 2.36 | – | – | – | – | – | – | – |
| O=C(COc1cccc2ccc(N3CCCC3)nc12)NCc1ccco1 | – | – | – | 10.9 | – | 249 | 22.9 | – | – | – | – | – |
| CCOc1ccccc1NC(=O)COc1cccc2ccc(N3CCCC3)nc12 | – | – | – | 31.5 | – | 1040 | 33.2 | – | – | – | – | – |
| CNc1ccc2cccc(OCC(=O)NCc3ccccc3)c2n1 | – | – | – | 9.2 | – | 94.8 | 10.3 | – | – | – | – | – |
| COc1cccc(CNC(=O)COc2cccc3ccc(N4CCCC4)nc23)c1 | 2.5 | – | – | 10.7 | – | 74.3 | 6.93 | – | – | – | – | – |
| O=C(COc1cccc2ccc(N3CCCC3)nc12)NCc1cccc(F)c1 | – | – | – | 0.15 | – | 444 | 2920 | – | – | – | – | – |
| O=C(COc1cccc2ccc(N3CCCC3)nc12)NCC1CC1 | – | – | – | 20 | – | 580 | 29 | – | – | – | – | – |
| O=C(COc1cccc2ccc(N3CCCC3)nc12)NCc1ccc(C(F)(F)F)cc1 | – | > 100 | 36.1 | 11.8 | > 2.77 | 327 | 27.8 | – | – | – | – | – |
| CCOc1ccccc1CNC(=O)COc1cccc2ccc(N3CCCC3)nc12 | – | > 100 | 7.46 | 2.48 | > 13.4 | 113 | 45.7 | – | – | – | – | – |
| c1cc(OCCCCN2CCOCC2)c2nc(N3CCCC3)ccc2c1 | – | – | – | 59.6 | – | 691 | 11.6 | – | – | – | – | – |
